# Columns and labels:
# L929 cells = test: Cellular uptake of NR-loaded micelles; type: cell-based
# Method in brief: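 L929 cells (CD44-negative) grown 24 h in DMEM with 10% FBS, then medium replaced with free fluorescent marker NR or micelles loaded with NR at 0.2% drug loading. Incubated at 37 °C for 1, 4 and 8 h, washed thrice with PBS, and viewed by fluorescent inverted microscope. For flow cytometry at 1 and 4 h, cells were PBS-washed, trypsinised, resuspended in PBS, and read at 560/620 nm.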
# B16F10 cells = test: Cellular uptake of NR-loaded micelles; type: cell-based; conditions: B16F10, flow cytometry, 1 h and 4 h
smiles,measurement,setting,value
"CCN(CC)c1ccc2nc3c4ccccc4c(=O)cc-3oc2c1 [free NR, nile red]",Fluorescence intensity of NR (cellular uptake),"L929 cells; L929 (CD44-negative), fluorescent inverted microscope",highest
same,Fluorescence intensity of NR (cellular uptake),"L929 cells; L929, flow cytometry, 1 h and 4 h",highest
same,"Intracellular NR concentrations, order",B16F10 cells,HA-SS-ATRA21/NR micelles > HA-ATRA20/NR micelles > free NR > HA-SS-ATRA21/NR micelles treated with free-HA

# From PMC7032146 (Asian Journal of Pharmaceutical Sciences, 2018)
